The results in this text go back to ChEMBL document CHEMBL4513216, “Probing the Open Global Health Chemical Diversity Library for Multistage-Active Starting Points for Next-Generation Antimalarials” (ACS Infect Dis, 2020).

The nature of this data set: Toxicity liver stage against HepG2, at 10uM. It is filed as cell-based. Further details: test concentration 10 uM, cell line HepG2-A16-CD81EGFP. The conditions noted are these: human, HepG2-A16-CD81EGFP cells; read-out: INHIBITION
In outline:
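Uninfected HepG2-A16-CD81EGFP cells, 3 × 10^3 per well, 1536-well, plated on prespotted compound at 10 μM final, parasite-free screening media added to match infected plates; puromycin 10 μM positive, DMSO 0.5% negative; run in parallel with 48 h PbLuc assay at 37 °C, 5% CO2; viability by CellTiter-Glo luminescence, normalized to controls.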
In the case of `COc1ccc(CN2CCOC[C@H]2c2nc(-c3ccncc3)c[nH]2)cc1`, the cytotoxicity at 10 µM is -0.588%.

For the molecule `O=C(CN1C(=O)CCC1=O)N1CCC(S(=O)(=O)Cc2ccco2)CC1`, the cytotoxicity at 10 µM was 3.79%.

For the molecule `CCOCC(=O)NCC1Cn2nnc(-c3cccc(F)c3)c2CO1` (stereo unspecified), the cytotoxicity at 10 µM was -1.29%.

With `O=C(NCC1CC1)C1=NOC2(CCN(Cc3ccsc3)C2)C1` (stereo unspecified), the cytotoxicity at 10 µM stood at 1.47%.

For `Cn1cc(CN2CC[C@H]3OCC[C@@H](C(=O)Nc4cnccn4)[C@@H]3C2)cn1`, the cytotoxicity at 10 µM worked out at 4.12%.

On to `Cc1ccc(S(=O)(=O)NC2CNC(=O)C2)cc1C` (stereo unspecified), for which the cytotoxicity at 10 µM was -21.1%.

Turning to `COc1ccc(C)cc1NC(=O)Nc1cnc(N2CCN(C)CC2)nc1`, the cytotoxicity at 10 µM came out at 5.06%.

As for `O=C1CCSCC(C(=O)N2CCCC2)N1` (stereo unspecified), the cytotoxicity at 10 µM is -9.83%.

Turning to `O=C1CCSCC(C(=O)N2CCN(C3CCCCC3)CC2)N1` (stereo unspecified), the cytotoxicity at 10 µM is -18.7%.

In the case of `O=C(c1ccsc1)N1CCc2c(CNc3ncccn3)n[nH]c2C1`, the cytotoxicity at 10 µM is -16.7%.

`CC(C)C(NC(=O)c1cnc(N2CCOCC2)nc1)c1cccs1` (stereo unspecified): the cytotoxicity at 10 µM turned out to be 9.71%.

For `COCCN1CCN(c2nc(O)cc(Cc3ccccc3F)n2)CC1`, the cytotoxicity at 10 µM is -4.52%.

As for `c1cc(-c2cnc(C3CCNCC3)cn2)n[nH]1`, the cytotoxicity at 10 µM is -2.78%.

As for `Cc1cc(C)cc(-c2cccc(CC3(C(=O)O)CCOCC3)c2)c1`, the cytotoxicity at 10 µM was -4.04%.

In the case of `Cc1noc(C)c1CN1CCCCC1c1nc(-c2ccccc2)no1` (stereo unspecified), the cytotoxicity at 10 µM is -44%.

For `Cc1ccc(-c2nc(CC(=O)NCC3CCCN(C(C)C)C3)cs2)o1` (stereo unspecified), the cytotoxicity at 10 µM was -53.2%.

Regarding `NC(=O)CSCC(=O)NC1(c2cccc(Cl)c2)CC1`, the cytotoxicity at 10 µM was -16.4%.

On to `N#CC1(NC(=O)COc2cc(Cl)cc(Cl)c2)CCSC1` (stereo unspecified), for which the cytotoxicity at 10 µM is 7.95%.

`O=C(Nc1cc(C(F)(F)F)c[nH]c1=O)C1CCCN1` (stereo unspecified): the cytotoxicity at 10 µM is -7.33%.

Regarding `COC(=O)CC1CCCCN1CC(=O)NCCc1ccc(F)cc1` (stereo unspecified), the cytotoxicity at 10 µM is -8.61%.

As for `COc1ccc(OCc2nc3cc4c(cc3c(=O)o2)OCCCO4)cc1`, the cytotoxicity at 10 µM is 5.73%.

As to `CC(C)c1noc(CCCC(=O)N2CCN(C)CC2c2ccccc2)n1` (stereo unspecified), the cytotoxicity at 10 µM is -2.89%.

As to `Cc1ccnc(C(NC(=O)c2oc(C)nc2C)C2CC2)n1` (stereo unspecified), the cytotoxicity at 10 µM is -0.392%.

Consider `Cc1nn(C)c(C)c1OCC(=O)NCc1cccc(C(=O)O)c1`, for which the cytotoxicity at 10 µM was -3.83%.

For `O=c1oc(-c2ccccc2)nn1CN1CCC(N2CCCCC2)CC1`, the cytotoxicity at 10 µM stood at 6.64%.

Consider `CCN(Cc1ccccc1)C(=O)CN1CCCCC1Cn1cncn1` (stereo unspecified), for which the cytotoxicity at 10 µM worked out at 7.15%.

As to `Cc1ccc(C(=O)N(C)Cc2ccc(Br)o2)c(=O)[nH]1`, the cytotoxicity at 10 µM was 8.6%.

As to `CC(CN1CCCC1=O)NC(=O)c1cc(Cl)c2c(c1)OCO2` (stereo unspecified), the cytotoxicity at 10 µM is -10.4%.

Regarding `CC(C)c1cnc(CN(C)C2CCN(CCS(C)(=O)=O)C2)o1` (stereo unspecified), the cytotoxicity at 10 µM came to 0.528%.

As to `CCN(c1cccc(F)c1)S(=O)(=O)c1cc(C(=O)O)cc2c1CCC2`, the cytotoxicity at 10 µM is 10.5%.

With `CC(Cc1ccco1)NC(=O)CCn1cccn1` (stereo unspecified), the cytotoxicity at 10 µM is -6.19%.

In the case of `CC(CNC(=O)C1(c2ccc(F)cc2)CC1)CN1CCCC1=O` (stereo unspecified), the cytotoxicity at 10 µM is -8.26%.

Consider `Cc1cc(N2CCC(NC(=O)CCc3ccco3)CC2)nc(C)n1`, for which the cytotoxicity at 10 µM is -14.3%.

Take `CC(CC#N)N(C)Cc1ccccc1Cl` (stereo unspecified): the cytotoxicity at 10 µM was -8.67%.

Take `CC(C)OCCC(=O)Nc1cc(C(=O)N(C)C(C)C)ccc1Cl`: the cytotoxicity at 10 µM is -3.79%.

`CC(=O)N(Cc1ccc(NCc2cnn(C(C)(C)C)c2)cc1)C(C)C`: the cytotoxicity at 10 µM was -3.44%.

Regarding `CCc1cnccc1C(=O)NC1CCN(C(=O)C2CCCCC2)CC1`, the cytotoxicity at 10 µM came out at 3.51%.

`Cc1cccc2c1C(=O)NC1(CCOCC1)N2`: the cytotoxicity at 10 µM is -42.3%.

On to `COCC(=O)NC1(c2cccc(C(F)(F)F)c2)CCC1`, for which the cytotoxicity at 10 µM was -50%.

As to `CCc1nnsc1C(=O)N(C)Cc1ccc(Br)o1`, the cytotoxicity at 10 µM is -48.8%.

`FC(F)(F)c1cccc(C2(CNCc3ccncc3)CCOCC2)c1`: the cytotoxicity at 10 µM is -6.98%.

With `O=C(c1cccc(NCCO)c1)N1CCOCC1`, the cytotoxicity at 10 µM is -11%.

On to `Cc1noc(Cl)c1CCC(=O)N1CCCCC1Cn1cccn1` (stereo unspecified), for which the cytotoxicity at 10 µM is -12.6%.

For `Cc1noc([C@]23COC[C@H]2CN(C(=O)Cc2ccsc2)C3)n1`, the cytotoxicity at 10 µM is -95.9%.

As for `CCOCC(=O)N1CCC2(CC1)CC(c1ccccc1)CO2` (stereo unspecified), the cytotoxicity at 10 µM is -113%.

Turning to `O=C(Cc1ccco1)N1C[C@H]2CCC[C@@]2(COCc2cccnc2)C1`, the cytotoxicity at 10 µM was -115%.

Consider `COCCNC(=O)[C@H]1CO[C@H]2CCN(Cc3cccs3)C[C@H]2C1`, for which the cytotoxicity at 10 µM was -108%.

For the molecule `O=C(CNCc1ccccc1Cn1cccn1)Nc1cnccn1`, the cytotoxicity at 10 µM turned out to be 8.11%.

For the molecule `Cc1cccc2sc(NC(=O)CN3CCCC4(CC3)CNC(=O)O4)nc12` (stereo unspecified), the cytotoxicity at 10 µM is -4.26%.

Take `Cc1cccc(CN2CCN(C(=O)N(C)C)[C@@H]3CS(=O)(=O)C[C@@H]32)n1`: the cytotoxicity at 10 µM amounted to 0.00559%.

As to `Cn1cc(CN(CC2(O)CCNC2)C2CCCCC2)cn1` (stereo unspecified), the cytotoxicity at 10 µM came to 17.8%.

With `CC(C)c1nc(CCN(C)c2nccc(N3CCCC(O)C3)n2)no1` (stereo unspecified), the cytotoxicity at 10 µM was -12%.

Regarding `Fc1ccc(CC2CCN(Cc3nccs3)CC2)cc1`, the cytotoxicity at 10 µM is -2.87%.

For the molecule `CCn1c(C2CCCNC2)nn(Cc2ccc(C(=O)NC)o2)c1=O` (stereo unspecified), the cytotoxicity at 10 µM turned out to be 8.25%.

As for `Cc1nccn1-c1ccc(N2CCC(NC(C)CC(C)C)CC2)cc1` (stereo unspecified), the cytotoxicity at 10 µM was found to be 1.71%.

For the molecule `CN(CCCc1cnn(C)c1)C(=O)C1CCN(C(=O)C2CCC2)CC1`, the cytotoxicity at 10 µM is -11.6%.

`COc1cccc2c1OCCCN(c1nc3c(c(=O)[nH]1)CCNCC3)C2`: the cytotoxicity at 10 µM is -5.24%.

Turning to `C[C@@H]1CN(S(=O)(=O)N2CCCC2)CC[C@@]1(O)C1CCOCC1`, the cytotoxicity at 10 µM was 4.49%.

In the case of `COc1ccc(-c2n[nH]cc2CN(C)CCC2CCOCC2)cc1F`, the cytotoxicity at 10 µM was -6.57%.

For `O=C(Cn1nnc(-c2ccc(F)cc2)n1)N1CCOCC(O)C1` (stereo unspecified), the cytotoxicity at 10 µM came to 10.9%.

With `CC(C)=CCN1CCC2(CC1)CC(=O)N(Cc1cc(F)cc(F)c1)C2`, the cytotoxicity at 10 µM amounted to 0.308%.

As to `CCN(CC)S(=O)(=O)c1ccc(NC(=O)C(C)(C)C)cc1`, the cytotoxicity at 10 µM came to 9.22%.

As to `COCc1nc(CNC2CCSC2)no1` (stereo unspecified), the cytotoxicity at 10 µM was -1.37%.

`C=Cc1cccc(CN2CCCn3nc(CNS(C)(=O)=O)cc3C2)c1`: the cytotoxicity at 10 µM came to 3.15%.

Take `CC(=O)N[C@H]1CCN(c2nc(C)nc3c2c(C)nn3C)C1`: the cytotoxicity at 10 µM came out at 4.61%.

As for `CC(C)CC(O)C1CCN(Cc2cnc(-c3cccs3)nc2)CC1` (stereo unspecified), the cytotoxicity at 10 µM is -3.18%.

`CN1CCc2[nH]cnc2C12CCN(Cc1ccc(S(C)(=O)=O)cc1)CC2`: the cytotoxicity at 10 µM is -3.72%.

Turning to `CC(C)c1cc(C(=O)N2C[C@@H](C)[C@](O)(C3CC3)C2)[nH]n1`, the cytotoxicity at 10 µM was 16.3%.

Consider `CNc1cc(C)nc(N2C[C@@H](C(=O)O)[C@H](C3CC3)C2)n1`, for which the cytotoxicity at 10 µM is -0.147%.

In the case of `Cn1nc(C2CN(C(=O)c3cscn3)C2)c2nccnc21`, the cytotoxicity at 10 µM was 2.21%.

On to `Cc1nccc(CN2CC[C@H](Oc3cccc(F)c3)[C@@](C)(O)C2)n1`, for which the cytotoxicity at 10 µM came out at 2.84%.

With `COc1c(C2CCCN2C(=O)c2cscn2)c(C)nn1C` (stereo unspecified), the cytotoxicity at 10 µM amounted to 5.77%.

Regarding `COCCc1noc(CN2CCCC2Cn2cccn2)n1` (stereo unspecified), the cytotoxicity at 10 µM was -0.206%.

As for `COc1ccc(-n2ccc(C(=O)NCCN3CCC(C)CC3)n2)cc1`, the cytotoxicity at 10 µM was -6.48%.

For the molecule `Cc1cc(C[S+]([O-])CC(=O)NCc2ccccc2)no1` (stereo unspecified), the cytotoxicity at 10 µM is -2.13%.

With `Cc1nc(C)n(CC2CCCCN2Cc2nc3ccccc3o2)n1` (stereo unspecified), the cytotoxicity at 10 µM was -6.8%.

As for `Cc1cc(NC(=O)CN2CCCC2Cn2nc(C)nc2C)n(C)n1` (stereo unspecified), the cytotoxicity at 10 µM was -2.49%.

Turning to `CCCNC(=O)C(C)N1CCC(C(=O)Nc2cnn(CC)c2)CC1` (stereo unspecified), the cytotoxicity at 10 µM is -5.36%.

Take `c1sc(C2CCCCC2)nc1CN1CCn2c(nnc2C2CC2)C1`: the cytotoxicity at 10 µM is -6.61%.

In the case of `COCCCC(=O)NS(=O)(=O)c1ccc2c(c1)OCCCO2`, the cytotoxicity at 10 µM is -2.77%.

For `Cc1nccn1C1CCCN(C(=O)c2ccc3c(c2)nnn3C)C1` (stereo unspecified), the cytotoxicity at 10 µM was -7.89%.

Turning to `Cc1nnc(NCc2cccnc2N(C)C)c(C#N)c1C`, the cytotoxicity at 10 µM is -4.94%.

`Cc1ncc2c(n1)CCN(Cc1nc3ccccc3o1)C2`: the cytotoxicity at 10 µM was 1.66%.

`Cc1cnn(CC2CCCN2c2nn3cc(C)nc3s2)c1` (stereo unspecified): the cytotoxicity at 10 µM is -2.84%.

For `Cc1ccc(OCCCNC(=O)NC(C)c2nncn2C)cc1` (stereo unspecified), the cytotoxicity at 10 µM is -3.83%.

Turning to `Fc1cnc(N2CCO[C@H]3[C@H](OCC4CCOCC4)CC[C@@H]32)nc1`, the cytotoxicity at 10 µM was determined as 10.7%.

As for `Cc1cc(-c2cnn(CCNC(=O)c3cccnc3)c2C2CC2)on1`, the cytotoxicity at 10 µM turned out to be 0.565%.

On to `c1ccc(NCc2cn3c(n2)CN(Cc2cccnc2)CC3)nc1`, for which the cytotoxicity at 10 µM amounted to 1.52%.

Turning to `O=C(CCC1CCCC1)NCCn1nc(C2CCNC2)c2cccnc21` (stereo unspecified), the cytotoxicity at 10 µM is -2.83%.

Take `Cc1nc(N2CCOCC2)nc2c1CCN(Cc1nccn1C)CC2`: the cytotoxicity at 10 µM is -125%.

With `O=C(N1CCOCC1)[C@@]12CCO[C@@H]1CCN(C1CCOCC1)C2`, the cytotoxicity at 10 µM worked out at 5.83%.

Take `CC(C)N1CCO[C@H]2CN(C(=O)c3ccoc3)C[C@H]21`: the cytotoxicity at 10 µM is -0.207%.

As to `CS(=O)(=O)N1CC[C@H]2OCC[C@@]2(C(=O)NCCc2ccccn2)C1`, the cytotoxicity at 10 µM is -101%.

For the molecule `CS(=O)(=O)NC[C@]12COC[C@H]1CN(Cc1ccc3c(c1)OCO3)C2`, the cytotoxicity at 10 µM is -106%.

Regarding `CC(C)N(C)Cc1ncn2c1CN(S(=O)(=O)c1cccs1)CCC2`, the cytotoxicity at 10 µM stood at 3.62%.

Regarding `O=C(c1ccccn1)N1Cc2nccn2CC(CN2CCOCC2)C1` (stereo unspecified), the cytotoxicity at 10 µM was determined as 2.16%.
